Type in all cases: functional
Details in all cases: Homo sapiens, read-out: Activity

Assay [1] deals with HUVEC. The experiment in a line: Antiischemic activity against hypoxia/reoxygenation-induced cell injury in HUVEC assessed as cell viability at 0.5 uM by MTT assay. The procedure, abridged:
(§1)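 HUVEC given hypoxia/reoxygenation (H/R) injury and treated with saponin at one of six dose groups (0.5, 1, 5, 10, 50, 100 µM). Viability was read by MTT assay, with untreated control cells and H/R-only cells as references. Values are mean ± SEM of three independent experiments, and significance was tested against the H/R group.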

Assay [2] deals with HUVEC. The experiment in a line: Antiischemic activity against hypoxia/reoxygenation-induced cell injury in HUVEC assessed as cell viability at 1 uM by MTT assay. The procedure, abridged: as §1
Assay [3] relates to HUVEC. The experiment in a line: Antiischemic activity against hypoxia/reoxygenation-induced cell injury in HUVEC assessed as cell viability at 5 uM by MTT assay. The gist of the method: as §1
The test system of assay [4] is HUVEC. The experiment in a line: Antiischemic activity against hypoxia/reoxygenation-induced cell injury in HUVEC assessed as cell viability at 10 uM by MTT assay. The gist of the method:
as §1

In assay [5] the test system is HUVEC. The experiment in a line: Antiischemic activity against hypoxia/reoxygenation-induced cell injury in HUVEC assessed as cell viability at 50 uM by MTT assay. The procedure, abridged: as §1
In assay [6] the test system is HUVEC. The experiment in a line: Antiischemic activity against hypoxia/reoxygenation-induced cell injury in HUVEC assessed as cell viability at 100 uM by MTT assay. The gist of the method:
as §1

Turning to `C[C@@H](CC[C@@]1(O)O[C@H]2C[C@H]3[C@@H]4CC=C5C[C@@H](O[C@@H]6O[C@H](CO)[C@@H](O)[C@H](O)[C@H]6O[C@@H]6O[C@H](CO)[C@@H](O)[C@H](O)[C@H]6O[C@@H]6O[C@H](CO)[C@@H](O)[C@H](O)[C@H]6O)[C@H](O)C[C@]5(C)[C@H]4CC[C@]3(C)[C@H]2[C@@H]1C)CO[C@@H]1O[C@H](CO)[C@@H](O)[C@H](O)[C@H]1O` [FISTULOSAPONIN F], in assay [1], the viability at 0.5 µM was 62.3%. For the same molecule, the viability at 1 µM in assay [2] worked out at 68.3%. Moreover, the viability at 5 µM in assay [3] came to 74.1%. The viability at 10 µM in assay [4] is 75.5%. Also, the viability at 50 µM in assay [5] stood at 77.4%. In assay [6], the viability at 100 µM turned out to be 71.2%.

For `C[C@@H](CC[C@@]1(O)O[C@H]2C[C@H]3[C@@H]4CC=C5C[C@@H](O[C@@H]6O[C@H](CO)[C@@H](O)[C@H](O)[C@H]6O[C@@H]6O[C@H](CO)[C@@H](O)[C@H](O)[C@H]6O[C@@H]6O[C@H](CO)[C@@H](O)[C@H](O)[C@H]6O)C(=O)C[C@]5(C)[C@H]4CC[C@]3(C)[C@H]2[C@@H]1C)CO[C@@H]1O[C@H](CO)[C@@H](O)[C@H](O)[C@H]1O` [FISTULOSAPONIN D], in assay [1], the viability at 0.5 µM was determined as 68.9%. Also, in assay [2], the viability at 1 µM worked out at 72.6%. The viability at 5 µM in assay [3] worked out at 78.2%. Moreover, the viability at 10 µM in assay [4] was 79.8%. Besides, in assay [5], the viability at 50 µM was 82.4%. In addition, the viability at 100 µM in assay [6] turned out to be 75.6%.

Regarding `C[C@@H](CC[C@@]1(O)O[C@H]2C[C@H]3[C@@H]4CC=C5C[C@@H](O[C@@H]6O[C@H](CO)[C@@H](O)[C@H](O[C@@H]7O[C@H](CO)[C@@H](O)[C@H](O)[C@H]7O)[C@H]6O[C@@H]6O[C@@H](C)[C@H](O)[C@@H](O)[C@H]6O)CC[C@]5(C)[C@H]4CC[C@]3(C)[C@H]2[C@@H]1C)CO[C@@H]1O[C@H](CO)[C@@H](O)[C@H](O)[C@H]1O` [PROTOGRACILLIN], the viability at 0.5 µM in assay [1] came out at 60.9%. In addition, the viability at 1 µM in assay [2] stood at 69.5%. Further, the viability at 5 µM in assay [3] came out at 75.2%. Besides, the viability at 10 µM in assay [4] was 77.9%. Also, the viability at 50 µM in assay [5] is 78.2%. For the same molecule, the viability at 100 µM in assay [6] was 68%.

With `C[C@@H](CC[C@@]1(O)O[C@H]2C[C@H]3[C@@H]4CC=C5C[C@@H](O[C@@H]6O[C@H](CO)[C@@H](O[C@@H]7O[C@@H](C)[C@H](O)[C@@H](O)[C@H]7O)[C@H](O)[C@H]6O[C@@H]6O[C@@H](C)[C@H](O)[C@@H](O)[C@H]6O)CC[C@]5(C)[C@H]4CC[C@]3(C)[C@H]2[C@@H]1C)CO[C@@H]1O[C@H](CO)[C@@H](O)[C@H](O)[C@H]1O`, in assay [1], the viability at 0.5 µM is 60.7%. The viability at 1 µM in assay [2] was 63.5%. Also, in assay [3], the viability at 5 µM was 69.4%. Also, in assay [4], the viability at 10 µM was determined as 72.1%. In addition, the viability at 50 µM in assay [5] turned out to be 74.3%. Further, the viability at 100 µM in assay [6] was determined as 68.6%.

Turning to `C[C@@H](CC[C@@]1(O)O[C@H]2C[C@H]3[C@@H]4CC=C5C[C@@H](O[C@@H]6O[C@H](CO)[C@@H](O)[C@H](O)[C@H]6O[C@@H]6O[C@@H](C)[C@H](O[C@@H]7O[C@@H](C)[C@H](O)[C@@H](O)[C@H]7O)[C@@H](O)[C@H]6O)C(=O)C[C@]5(C)[C@H]4CC[C@]3(C)[C@H]2[C@@H]1C)CO[C@@H]1O[C@H](CO)[C@@H](O)[C@H](O)[C@H]1O` [FISTULOSAPONIN C], in assay [1], the viability at 0.5 µM was 71.7%. In assay [2], the viability at 1 µM came out at 74.8%. Besides, the viability at 5 µM in assay [3] worked out at 79.7%. Also, the viability at 10 µM in assay [4] worked out at 81.2%. Also, the viability at 50 µM in assay [5] amounted to 84.6%. Also, in assay [6], the viability at 100 µM was 69.5%.

As to `CC1=C(CC[C@H](C)CO[C@@H]2O[C@H](CO)[C@@H](O)[C@H](O)[C@H]2O)O[C@H]2C[C@H]3[C@@H]4CC=C5C[C@@H](O[C@@H]6O[C@H](CO)[C@@H](O[C@@H]7O[C@@H](C)[C@H](O)[C@@H](O)[C@H]7O)[C@H](O)[C@H]6O[C@@H]6O[C@@H](C)[C@H](O)[C@@H](O)[C@H]6O)C(=O)C[C@]5(C)[C@H]4CC[C@]3(C)[C@@H]12` [FISTULOSAPONIN A], the viability at 0.5 µM in assay [1] turned out to be 59.5%. Moreover, the viability at 1 µM in assay [2] turned out to be 76.3%. For the same molecule, the viability at 5 µM in assay [3] worked out at 80.1%. The viability at 10 µM in assay [4] was found to be 82.7%. The viability at 50 µM in assay [5] is 86.3%. Further, the viability at 100 µM in assay [6] was 78.2%.

As to `C[C@@H](CC[C@@]1(O)O[C@H]2C[C@H]3[C@@H]4CC=C5C[C@@H](O[C@@H]6O[C@H](CO)[C@@H](O[C@@H]7O[C@@H](C)[C@H](O[C@@H]8O[C@@H](C)[C@H](O)[C@@H](O)[C@H]8O)[C@@H](O)[C@H]7O)[C@H](O)[C@H]6O[C@@H]6O[C@@H](C)[C@H](O)[C@@H](O)[C@H]6O)CC[C@]5(C)[C@H]4CC[C@]3(C)[C@H]2[C@@H]1C)CO[C@@H]1O[C@H](CO)[C@@H](O)[C@H](O)[C@H]1O`, in assay [1], the viability at 0.5 µM amounted to 64%. Moreover, the viability at 1 µM in assay [2] was determined as 65.2%. The viability at 5 µM in assay [3] is 69.5%. Also, the viability at 10 µM in assay [4] turned out to be 73.3%. The viability at 50 µM in assay [5] was 73.6%. Also, the viability at 100 µM in assay [6] was 62.8%.

For `C[C@@H](CC[C@@]1(O)O[C@H]2C[C@H]3[C@@H]4CC=C5C[C@@H](O[C@@H]6O[C@H](CO)[C@@H](O[C@@H]7O[C@@H](C)[C@H](O)[C@@H](O)[C@H]7O)[C@H](O)[C@H]6O[C@@H]6O[C@@H](C)[C@H](O)[C@@H](O)[C@H]6O)C(=O)C[C@]5(C)[C@H]4CC[C@]3(C)[C@H]2[C@@H]1C)CO[C@@H]1O[C@H](CO)[C@@H](O)[C@H](O)[C@H]1O` [FISTULOSAPONIN B], in assay [1], the viability at 0.5 µM worked out at 65.7%. In addition, the viability at 1 µM in assay [2] is 71.8%. Moreover, the viability at 5 µM in assay [3] is 77.2%. In assay [4], the viability at 10 µM is 79.4%. Further, the viability at 50 µM in assay [5] came out at 82.1%. In addition, in assay [6], the viability at 100 µM is 74.8%.

Take `CC1=C(CC[C@H](C)CO[C@@H]2O[C@H](CO)[C@@H](O)[C@H](O)[C@H]2O)O[C@H]2C[C@H]3[C@@H]4CC=C5C[C@@H](O[C@@H]6O[C@H](CO)[C@@H](O)[C@H](O)[C@H]6O[C@@H]6O[C@H](CO)[C@@H](O)[C@H](O)[C@H]6O[C@@H]6O[C@H](CO)[C@@H](O)[C@H](O)[C@H]6O)[C@H](O)C[C@]5(C)[C@H]4CC[C@]3(C)[C@@H]12` [FISTULOSAPONIN E]: the viability at 0.5 µM in assay [1] worked out at 60.9%. Moreover, in assay [2], the viability at 1 µM is 64.3%. In addition, in assay [3], the viability at 5 µM was 70.2%. In addition, the viability at 10 µM in assay [4] came to 77.9%. In addition, in assay [5], the viability at 50 µM is 75.4%. Also, the viability at 100 µM in assay [6] stood at 68%.

Source of the values: ChEMBL document CHEMBL1165995, “Anti-ischemia steroidal saponins from the seeds of Allium fistulosum” (2010).
